Measured values: ChEMBL document CHEMBL1141592, “Synthesis and anti-inflammatory activities of mono-carbonyl analogues of curcumin” (2008)
The source made the active and inactive calls. The rule behind the calls is not given here.

Key:
J774.A1 [1] = experiment: Antiinflammatory activity in mouse J774A.1 cells assessed as inhibition of lipopolysaccharide-induced TNFalpha production pretreated for 2 hrs at 10 uM before LPS challenge; format: functional
Method in brief: (§1)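 J774A.1 macrophages pretreated 2 h with test agent at 10 μM or vehicle, then stimulated with LPS 0.5 μg/ml for 24 h. Media collected and centrifuged (14,000 rpm, 5 min); TNF-α and IL-6 quantified by mouse ELISA kits. Total protein of viable cell pellets measured by Bio-Rad protein assay. Results expressed as percent of LPS control.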

J774.A1 [2] = experiment: Antiinflammatory activity in mouse J774A.1 cells assessed as inhibition of lipopolysaccharide-induced IL6 production pretreated for 2 hrs at 10 uM before LPS challenge; format: functional, cell-based; method in brief: as §1

## CN(C)c1ccc(/C=C2\CC/C(=C\c3ccc(N(C)C)cc3)C2=O)cc1
J774.A1 [1]
  Activity: Active
J774.A1 [2]
  Activity: Active

## CN(C)c1ccc(/C=C/C(=O)/C=C/c2ccc(N(C)C)cc2)cc1
J774.A1 [1]
  Activity: Active
J774.A1 [2]
  Activity: Active

## O=C1/C(=C/c2ccc(Br)o2)CCC/C1=C\c1ccc(Br)o1
J774.A1 [1]
  Activity: Active

## O=C(/C=C/c1ccc(OC2CCCCO2)cc1)/C=C/c1ccc(OC2CCCCO2)cc1 (stereo not drawn)
J774.A1 [1]
  Activity: Active

## COc1cc(/C=C/C(=O)CC(=O)/C=C/c2ccc(O)c(OC)c2)ccc1O
J774.A1 [1]
  Activity: Active

## COc1cc(/C=C2\CCC/C(=C\c3ccc(OC4CCCCO4)c(OC)c3)C2=O)ccc1OC1CCCCO1 (stereo not drawn)
J774.A1 [1]
  Activity: Active

## COc1cc(/C=C2\CC/C(=C\c3ccc(O)c(OC)c3)C2=O)ccc1O
J774.A1 [1]
  Activity: Active
J774.A1 [2]
  Activity: Active

## C=CCOc1ccc(/C=C2\CCC/C(=C\c3ccc(OCC=C)cc3)C2=O)cc1
J774.A1 [1]
  Activity: Active

## COc1cc(/C=C2\CCC/C(=C\c3ccc(O)c(OC)c3)C2=O)ccc1O
J774.A1 [1]
  Activity: Active
J774.A1 [2]
  Activity: Active

## CN(C)CCCOc1ccc(/C=C2\CC/C(=C\c3ccc(OCCCN(C)C)cc3)C2=O)cc1
J774.A1 [1]
  Activity: Active
J774.A1 [2]
  Activity: Active

## O=C1/C(=C/c2cccs2)CC/C1=C\c1cccs1
J774.A1 [1]
  Activity: Active

## COc1cc(/C=C/C(=O)/C=C/c2ccc(O)c(OC)c2)ccc1O
J774.A1 [1]
  Activity: Active
J774.A1 [2]
  Activity: Active

## C=CCOc1ccc(/C=C/C(=O)/C=C/c2ccc(OCC=C)cc2)cc1
J774.A1 [1]
  Activity: Active

## COc1cc(/C=C2\CC/C(=C\c3ccc(OC4CCCCO4)c(OC)c3)C2=O)ccc1OC1CCCCO1 (stereo not drawn)
J774.A1 [1]
  Activity: Active

## Cc1ccc(/C=C2\CC/C(=C\c3ccc(C)s3)C2=O)s1
J774.A1 [1]
  Activity: Active

## CN(C)c1ccc(/C=C2\CCC/C(=C\c3ccc(N(C)C)cc3)C2=O)cc1
J774.A1 [1]
  Activity: Active
J774.A1 [2]
  Activity: Active
